Assay results of several laboratories.
Lines come from different studies, so protocols differ.
Dihydrofolate reductase: Dihydrofolate reductase (Bos taurus, UniProt P00376)
MAPK14: Mitogen-activated protein kinase 14 (MAPK14, Homo sapiens, UniProt Q16539)
HTR1A: 5-hydroxytryptamine receptor 1A (HTR1A, Homo sapiens, UniProt P08908)

With COc1ccc(-n2nc(C(=O)c3ccc(Nc4cnccn4)cc3)sc2=N)cc1 the IC50 was 11.7 µM (Dihydrofolate reductase; enzyme activity, inhibitor).
COc1cc(C=O)cc(OC)c1O gave an IC50 of 1110 µM (Sucrase-isomaltase, intestinal (Si, Rattus norvegicus, UniProt P23739); enzyme activity, inhibitor, absorbance).
With Fc1ccc(Cc2[nH]nc(-c3ccccn3)c2-c2ccnc3ccccc23)cc1 the IC50 was 3.5 µM (MAPK14; enzyme activity, inhibitor, ADP detection).
NC(=O)c1nnn(Cc2cc(Cl)c(C(=O)c3ccc(Cl)cc3)c(Cl)c2)c1N gave an IC50 of 1.75 µM (HTR1A; cAMP, antagonist).
For NC/C(=C\F)COc1cccc(Cn2c(=S)[nH]c(=O)c3[nH]cnc32)c1, the IC50 was 0.005 µM (Amine oxidase [copper-containing] 3 (Rattus norvegicus, UniProt O08590); enzyme activity, inhibitor).
c1ccc(Cc2[nH]nc(-c3ccccn3)c2-c2ccnc3ccccc23)cc1 has an IC50 of 5.2 µM (MAPK14; enzyme activity, inhibitor, ADP detection).
With COc1ccccc1N1CCN(CC(C(=O)NC(C)(C)C)c2ccccc2)CC1 (stereo not drawn) the IC50 was 0.376 µM (HTR1A; cAMP, antagonist, TR-FRET).
For c1ccc(Cn2cc(-c3ccnc4ccccc34)c(-c3ccccn3)n2)cc1, the IC50 was 3 µM (MAPK14; enzyme activity, inhibitor, ADP detection).
With COc1ccc(N2N=C(C(=O)c3ccc(Nc4cnccn4)cc3)SC2=C(C#N)C#N)cc1 the IC50 was 0.36 µM (Dihydrofolate reductase; enzyme activity, inhibitor).
c1ccc(-c2[nH]ccc2-c2ccnc3ccccc23)nc1 gave an IC50 of greater than 30 µM (MAPK14; enzyme activity, inhibitor, ADP detection).
With N=c1sc(C(=O)c2ccc(Nc3cnccn3)cc2)nn1-c1ccc([N+](=O)[O-])cc1 the IC50 was 4.48 µM (Dihydrofolate reductase; enzyme activity, inhibitor).
For CNCc1cc(-c2cc(O)ccc2OC(F)(F)F)ccc1F, the IC50 was roughly 18 µM (Estrogen receptor (ESR1, Homo sapiens, UniProt P03372, Y537S); coactivator recruitment, TR-FRET).
